Test results taken from ChEMBL document CHEMBL1129062, “6- and 7-substituted 2-[2'-(dimethylamino)ethyl]-1,2-dihydro-3H-dibenz[de,h] isoquinoline-1,3-diones: synthesis, nucleophilic displacements, antitumor activity, and quantitative structure-activity relationships” (J Med Chem, 1996).
pIC50: −log10 of the molar value.

Assays:
MCF7 [1] = test: Tested against […] breast carcinoma (doxorubicin resistant) cell line in the sulforhodamine B assay.; type: functional, cell-based; details: Homo sapiens
Summary of the method: (§1)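 Sulforhodamine B assay. Cells plated at 50 000/well; drug added on day 2 at 10^1–10^-5 μg/mL in half-log steps from DMSO stock diluted in PBS, final DMSO ≤0.1%. After 8-day exposure at 37 °C, cells fixed with TCA at 4 °C for 1 h and stained 30 min with 0.4% SRB. Dye solubilized in 10 mM Tris and OD read at 564 nm. Six wells per concentration; IC50 averaged.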

B16 = test: Compound was tested against sc B16 melanoma cell line in mice at 15 mg/kg dosage.; type: functional; details: Mus musculus, route subcutaneous, read-out: TGI
L1210 [2] = test: Inhibitory activity against sensitive L1210 cell lines; type: functional, cell-based; details: Mus musculus
MCF7 [3] = test: Tested against […] breast carcinoma (sensitive) cell line in the sulforhodamine B assay.; type: functional, cell-based; details: Homo sapiens; summary of the method: as §1
L1210 [4] = test: Compound was tested against L1210 leukemia cell line in mice at 15 mg/kg dosage.; type: functional; details: Mus musculus
Summary of the method: (§2)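 Male DBA/2J mice, 10 per group, inoculated ip on day 0 with 10^6 freshly harvested leukemia cells. Compound given ip in equal doses on days 1, 5 and 9; controls received saline ip on the same days. Highest dose set 10% below the acute LD10. %ILS = 100 × (treated − control)/control, using median life span per group; value reported at highest nontoxic dose.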

[5] = An average for IC50 values in the two solid tumor cell lines and sensitive L1210 leukemia cell line.; type: functional, cell-based
WiDr [6] = test: Compound was tested against WiDr colon carcinoma (resistant)cell line in the sulforhodamine B assay.; type: functional, cell-based; details: Homo sapiens; summary of the method: as §1
P388 [7] = test: Compound was tested against P388 leukemia cell line in mice at 15 mg/kg dosage.; type: functional; details: Mus musculus; summary of the method: as §2
WiDr [8] = test: Compound was tested against WiDr colon (sensitive) cell line in the sulforhodamine B assay.; type: functional, cell-based; details: Homo sapiens; summary of the method: as §1
[9] = Toxicity ratio determined by the quotient of IC50 values in the myocytes divided by the average value in the three tumor lines.; type: functional
Summary of the method: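 Ratio is the myocyte cardiotoxicity IC50 (1-h exposure, ATP/protein ratio versus untreated myocytes) divided by the mean IC50 in sensitive L1210 and the two human tumor lines, measured with continuous exposure.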

MCF7 [10] = test: Tested against […] breast carcinoma (mitoxantrone resistant)cell line in the sulforhodamine B assay.; type: functional, cell-based; details: Homo sapiens; summary of the method: as §1
Tumor cell line = test: An average for IC50 values in the two solid tumor cell lines.; type: functional, cell-based
A549 = test: Compound was tested against A549 lung cancer cell line in the sulforhodamine B assay.; type: functional, cell-based; details: Homo sapiens; summary of the method: as §1
Rattus norvegicus = species on record: Rattus norvegicus; test: Cardiotoxicity by a neonatal rat heart myocyte assay; type: toxicity
Summary of the method: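 Neonatal rat heart myocytes exposed to drug for 1 h. Read-out is the ATP/protein ratio relative to untreated control myocytes. IC50 is the 1-h concentration that reduces this ratio to 50% of control.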

P388 [11] = test: Compound was tested against P388 leukemia at % increase in life span (ILS) in mice at 15 mg/kg dosage.; type: functional; details: Mus musculus; summary of the method: as §2

Work on `CN(C)CCN1C(=O)c2cccc3cc4ccccc4c(c23)C1=O` [AZONAFIDE] yielded a pIC50 (MCF7 [1]) of 7.15, an inhibition in vivo at 15 mg/kg (B16) of 74% and a pIC50 (L1210 [2]) of 8.15. It also gave a pIC50 (MCF7 [3]) of 7.74, an ILS at 15 mg/kg (L1210 [4]) of 72% and a pIC50 [5] of 7.35. For the same compound, the pIC50 (WiDr [6]) was 7.03, the ILS at 15 mg/kg (P388 [7]) was 79% and the pIC50 (WiDr [8]) was 7.89. The Toxicity ratio [9] was 44, the pIC50 (MCF7 [10]) was 7.70 and the pIC50 (Tumor cell line) was 7.19. For the same compound, the pIC50 (A549) was 8.00 and the pIC50 (Rattus norvegicus) was 5.70.
With `CN(C)CCN1C(=O)c2cccc3cc(N)cc(c23)C1=O` [AMONAFIDE] the ILS at 15 mg/kg (P388 [11]) was 88%, the pIC50 [5] was 5.79 and the Toxicity ratio [9] was 30. For the same compound, the pIC50 (Tumor cell line) was 5.68 and the pIC50 (Rattus norvegicus) was 4.32.
